Tests used:
[1] = system: Plasmodium falciparum; assay: Antimalarial activity against Plasmodium falciparum K1 by automated image mining based cytological profiling assay; format: functional, organism-based
Method in brief: (§1)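 Parasite cultures in 384-well format, read by automated imaging. Infected erythrocytes detected by DAPI nuclear staining against WGA-AlexaFluor 488 host-cell stain, and viability by Mitotracker Red CMXRos. Total culture parasitaemia quantified. EC50 given as mean±SD of two independent experiments, each in duplicate.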

[2] = system: Plasmodium falciparum; assay: Antimalarial activity against tightly synchronized Plasmodium falciparum K1 assessed as parasite stage accumulation index at schizonts stages at 10 uM treated at 18 hrs post-invasion for continuous duration of 36 hrs by automated image mining based cytological profiling assay; format: functional
Method in brief: (§2)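 Tightly synchronized cultures exposed to 10 µM final from 6 hpi (early ring), 18 hpi (late ring) or 30 hpi (mid-trophozoite) for a continuous 36 h. Erythrocytes stained with WGA-AlexaFluor 488, parasite nuclei with DAPI, functional mitochondria with Mitotracker Red CMXRos. Stages (early rings, late rings, trophozoites, schizonts) classified by nuclear spot number and size. Viable parasitaemia and stage accumulation index obtained by automated image analysis.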

[3] = system: Plasmodium falciparum; assay: Antimalarial activity against tightly synchronized Plasmodium falciparum K1 assessed as parasite stage accumulation index at trophozoites stages at 10 uM treated at 30 hrs post-invasion for continuous duration of 36 hrs by automated image mining based cytological profiling assay; format: functional; method in brief: as §2
[4] = system: Plasmodium falciparum; assay: Antimalarial activity against tightly synchronized Plasmodium falciparum K1 assessed as parasite stage accumulation index at schizonts stages at 10 uM treated at 30 hrs post-invasion for continuous duration of 36 hrs by automated image mining based cytological profiling assay; format: functional; method in brief: as §2
[5] = system: Plasmodium falciparum; assay: Antimalarial activity against Plasmodium falciparum W2 by automated image mining based cytological profiling assay; format: functional, organism-based; method in brief: as §1
[6] = system: Plasmodium falciparum; assay: Antimalarial activity against Plasmodium falciparum HB3 by automated image mining based cytological profiling assay; format: functional; method in brief: as §1
[7] = system: Plasmodium falciparum; assay: Antimalarial activity against tightly synchronized Plasmodium falciparum HB3 assessed as parasite stage accumulation index at early ring stages at 10 uM treated at 6 hrs post-invasion for continuous duration of 36 hrs by automated image mining based cytological profiling assay; format: functional
[8] = system: Plasmodium falciparum; assay: Antimalarial activity against tightly synchronized Plasmodium falciparum HB3 assessed as parasite stage accumulation index at late ring stages at 10 uM treated at 6 hrs post-invasion for continuous duration of 36 hrs by automated image mining based cytological profiling assay; format: functional; method in brief: as §2
[9] = system: Plasmodium falciparum; assay: Antimalarial activity against tightly synchronized Plasmodium falciparum HB3 assessed as parasite stage accumulation index at trophozoites stages at 10 uM treated at 6 hrs post-invasion for continuous duration of 36 hrs by automated image mining based cytological profiling assay; format: functional; method in brief: as §2
[10] = system: Plasmodium falciparum; assay: Antimalarial activity against tightly synchronized Plasmodium falciparum HB3 assessed as parasite stage accumulation index at schizonts stages at 10 uM treated at 6 hrs post-invasion for continuous duration of 36 hrs by automated image mining based cytological profiling assay; format: functional; method in brief: as §2
[11] = system: Plasmodium falciparum; assay: Antimalarial activity against tightly synchronized Plasmodium falciparum HB3 assessed as parasite stage accumulation index at late ring stages at 10 uM treated at 18 hrs post-invasion for continuous duration of 36 hrs by automated image mining based cytological profiling assay; format: functional; method in brief: as §2
[12] = system: Plasmodium falciparum; assay: Antimalarial activity against tightly synchronized Plasmodium falciparum HB3 assessed as parasite stage accumulation index at trophozoites stages at 10 uM treated at 18 hrs post-invasion for continuous duration of 36 hrs by automated image mining based cytological profiling assay; format: functional; method in brief: as §2
[13] = system: Plasmodium falciparum; assay: Antimalarial activity against tightly synchronized Plasmodium falciparum HB3 assessed as parasite stage accumulation index at schizonts stages at 10 uM treated at 18 hrs post-invasion for continuous duration of 36 hrs by automated image mining based cytological profiling assay; format: functional; method in brief: as §2
[14] = system: Plasmodium falciparum; assay: Antimalarial activity against tightly synchronized Plasmodium falciparum HB3 assessed as parasite stage accumulation index at schizonts stages at 10 uM treated at 30 hrs post-invasion for continuous duration of 36 hrs by automated image mining based cytological profiling assay; format: functional
[15] = system: Plasmodium falciparum; assay: Antimalarial activity against tightly synchronized Plasmodium falciparum W2 assessed as parasite stage accumulation index at early ring stages at 10 uM treated at 6 hrs post-invasion for continuous duration of 36 hrs by automated image mining based cytological profiling assay; format: functional; method in brief: as §2
[16] = system: Plasmodium falciparum; assay: Antimalarial activity against tightly synchronized Plasmodium falciparum W2 assessed as parasite stage accumulation index at late ring stages at 10 uM treated at 6 hrs post-invasion for continuous duration of 36 hrs by automated image mining based cytological profiling assay; format: functional
[17] = system: Plasmodium falciparum; assay: Antimalarial activity against tightly synchronized Plasmodium falciparum W2 assessed as parasite stage accumulation index at trophozoites stages at 10 uM treated at 6 hrs post-invasion for continuous duration of 36 hrs by automated image mining based cytological profiling assay; format: functional
[18] = system: Plasmodium falciparum; assay: Antimalarial activity against tightly synchronized Plasmodium falciparum W2 assessed as parasite stage accumulation index at schizonts stages at 10 uM treated at 6 hrs post-invasion for continuous duration of 36 hrs by automated image mining based cytological profiling assay; format: functional; method in brief: as §2
[19] = system: Plasmodium falciparum; assay: Antimalarial activity against tightly synchronized Plasmodium falciparum W2 assessed as parasite stage accumulation index at late ring stages at 10 uM treated at 18 hrs post-invasion for continuous duration of 36 hrs by automated image mining based cytological profiling assay; format: functional; method in brief: as §2
[20] = system: Plasmodium falciparum; assay: Antimalarial activity against tightly synchronized Plasmodium falciparum W2 assessed as parasite stage accumulation index at schizonts stages at 10 uM treated at 18 hrs post-invasion for continuous duration of 36 hrs by automated image mining based cytological profiling assay; format: functional
[21] = system: Plasmodium falciparum; assay: Antimalarial activity against tightly synchronized Plasmodium falciparum W2 assessed as parasite stage accumulation index at trophozoites stages at 10 uM treated at 30 hrs post-invasion for continuous duration of 36 hrs by automated image mining based cytological profiling assay; format: functional; method in brief: as §2
[22] = system: Plasmodium falciparum; assay: Antimalarial activity against tightly synchronized Plasmodium falciparum K1 assessed as parasite stage accumulation index at early ring stages at 10 uM treated at 6 hrs post-invasion for continuous duration of 36 hrs by automated image mining based cytological profiling assay; format: functional; method in brief: as §2
[23] = system: Plasmodium falciparum; assay: Antimalarial activity against tightly synchronized Plasmodium falciparum K1 assessed as parasite stage accumulation index at late ring stages at 10 uM treated at 6 hrs post-invasion for continuous duration of 36 hrs by automated image mining based cytological profiling assay; format: functional
[24] = system: Plasmodium falciparum; assay: Antimalarial activity against tightly synchronized Plasmodium falciparum K1 assessed as parasite stage accumulation index at schizonts stages at 10 uM treated at 6 hrs post-invasion for continuous duration of 36 hrs by automated image mining based cytological profiling assay; format: functional; method in brief: as §2
[25] = system: Plasmodium falciparum; assay: Antimalarial activity against tightly synchronized Plasmodium falciparum K1 assessed as parasite stage accumulation index at late ring stages at 10 uM treated at 18 hrs post-invasion for continuous duration of 36 hrs by automated image mining based cytological profiling assay; format: functional; method in brief: as §2
[26] = system: Plasmodium falciparum; assay: Antimalarial activity against tightly synchronized Plasmodium falciparum K1 assessed as parasite stage accumulation index at trophozoites stages at 10 uM treated at 18 hrs post-invasion for continuous duration of 36 hrs by automated image mining based cytological profiling assay; format: functional; method in brief: as §2

In the case of `COc1ccc(CO[C@H]([C@H](OCc2ccc(OC)cc2)c2cnc(N(C)C)nc2)[C@@H](CO)OS(C)(=O)=O)cc1`, the EC50 [1] is reported as 5030 nM.

`COc1ccc(CO[C@H]([C@H](COC(c2ccccc2)(c2ccccc2)c2ccccc2)N=[N+]=[N-])[C@H](OCc2ccc(OC)cc2)c2cnc(N(C)C)nc2)cc1` showed an EC50 [1] of 167 nM.

Work on `CCN(CC)CCCC(C)Nc1ccnc2cc(Cl)ccc12` (configuration not stated) [CHLOROQUINE] yielded an Activity [2] of 0.37, an Activity [3] of 0.75 and an Activity [4] of 0.56. For the same compound, the EC50 [1] was 208 nM, the EC50 [5] was 221 nM and the EC50 [6] was 33 nM. The Activity [7] was 1.82, the Activity [8] was 3.05 and the Activity [9] was 0.52. The Activity [10] was 0.2, the Activity [11] was 2.17 and the Activity [12] was 1.85. For the same compound, the Activity [13] was 0.82, the Activity [14] was 1.83 and the Activity [15] was 1.78. For the same compound, the Activity [16] was 1.51, the Activity [17] was 0.65 and the Activity [18] was 0.53. It also gave an Activity [19] of 1.82, an Activity [20] of 1.64 and an Activity [21] of 1.26. It also gave an Activity [22] of 1.72, an Activity [23] of 1.62 and an Activity [24] of 0.25. The Activity [25] was 1.38 and the Activity [26] was 1.22.

`COc1ccc(CO[C@@H]([C@H](O)COC(c2ccccc2)(c2ccccc2)c2ccccc2)[C@H](OCc2ccc(OC)cc2)c2cnc(N(C)C)nc2)cc1` showed an EC50 [1] of 200 nM.

In the case of `COc1ccc(CO[C@@H]([C@H](CO)N=[N+]=[N-])[C@H](OCc2ccc(OC)cc2)c2cnc(N(C)C)nc2)cc1`, the EC50 [1] is reported as 5450 nM.

`COc1ccc(CO[C@H]([C@H](COS(C)(=O)=O)N=[N+]=[N-])[C@H](OCc2ccc(OC)cc2)c2cnc(N(C)C)nc2)cc1` was tested, and the EC50 [1] was 11700 nM.

`COc1ccc(O[C@@H]([C@H](Oc2ccc(OC)cc2)c2cnn(C)c2)[C@@H](COC(c2ccccc2)(c2ccccc2)c2ccccc2)OS(C)(=O)=O)cc1` gave an EC50 [1] of 237 nM.
